Screening data deposited in PubChem by Broad Institute.
PGC1a acetyl inh – inhibitors of PGC1a acetylation signal, primary screen, cell-based, U2OS, AlphaScreen, inhibitor mode; AID 651687, 2012; 350,000 compounds, 0.17% hits; inhibition, % at 15.6 µM; AlphaScreen anti-acetyl-lysine; with virally co-expressed GCN5 acetyltransferase;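 active = every replicate shows inhibition of at least 40%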;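 note: 0% = neutral control wells and 100% = positive control wells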
FGF22 binding – binders of human FGF22 protein, primary screen, FGF22 synaptogenesis inhibitor project, biophysical, thermal shift, single point; recombinant FGF22 thermal shift, SYPRO orange fluorescence; percent of sucrose octasulfate shift, DMSO zero; activity (Tm shift, normalised), % at 9.99 µM; 340,000 compounds, 1.5% hits;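 active = mean Tm shift, scaled 0 neutral to 100 positive control, at about 1.3% or above, every replicate too, limit read from the data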
Target sequence (Q9HCT0 whole entry, looked up): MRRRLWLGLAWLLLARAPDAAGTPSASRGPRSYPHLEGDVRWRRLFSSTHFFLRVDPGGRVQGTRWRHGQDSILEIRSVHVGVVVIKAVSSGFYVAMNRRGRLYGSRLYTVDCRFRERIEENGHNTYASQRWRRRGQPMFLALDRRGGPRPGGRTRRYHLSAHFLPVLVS
Ecoli rRNA inh – reduced GFP signal of wild-type E. coli, primary screen, bacterial rRNA inhibitor project, GFP/RFP fluorescence, OD600, single point | E. coli WT GFP vs humanized-ribosome RFP mutants, 24 h; stronger effect = lower value; DMSO median 0, no signal -100 | GFP signal change (wild-type ribosome), % (concentration not given with the values) | 350,000 compounds, 1.6% hits | AID 720706, 2013;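 active = significant combined selectivity score with lowered wild-type GFP, culture density cut under 30%, mutant RFP and density less affected; inactive = any of these conditions unmet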
PglD inh – C. jejuni PglD acetyltransferase inhibitors, primary screen, biochemical, DTNB colorimetric, single point | UDP-N-acetylbacillosamine N-acetyltransferase PglD (Campylobacter jejuni) | purified PglD enzyme, DTNB colorimetric CoA detection | inhibition, % at 12.5 µM | 360,000 compounds, 0.098% hits | AID 602405, 2012; in the data active = inhibition above about 16%, passing the limit was not always enough
Vif inh – HIV Vif self-association inhibitors, primary screen, imaging, HEK293T, single point; AID 602346, 2012; inhibition, % at 7.49 µM; HEK293T cells, Vif self-association by quenched fluorescence, 24 h; 340,000 compounds, 0.35% hits; in the data active = inhibition above about 50%, passing the limit was not always enough
Cneo AK release – Cryptococcus neoformans cell lysis inducers, primary screen, AK release luminescence, single concentration; C. neoformans lysis, adenylate kinase release luminescence, 4 h; normalised: neutral wells 0, clomiphene wells 100; lysis activity, % at 15 µM; 360,000 compounds, 0.2% hits; AID 651654, 2012;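 active = mean lysis activity across replicates of at least 80%, whatever share of replicates individually reach that level; inactive = mean lysis activity below 80%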
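Test system: log-phase Cryptococcus neoformans yeast cells; Quantity: yeast cell density of 5 × 10^6 cells/mL; Buffer or medium: YPD; Doses: single compound concentration per well; Timing: 4 h at 37 °C static, read 1 h later; Measured by: AK luminescence; Read-out basis: lysis from increased AK signal; Control set: Clomiphene as positive control.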
Active calls of the source: *; x = no result given. The list is not random: actives were taken first. Their share in the collection is about 2.9%.

SMILES | PGC1a acetyl inh | FGF22 binding | Ecoli rRNA inh | PglD inh | Vif inh | Cneo AK release
COc1cc(C(=S)N2CCOCC2)ccc1OC(=O)c1ccccc1 | x | -0.2 | 3.8 | 0.2 | -0.4 | 0.9
CCOc1cccc(-c2cc(C(=O)N3N=C(C)CC3(O)C(F)F)c3ccccc3n2)c1 (configuration not stated) | x | 43.5* | -2.1 | x | 2.5 | x
C[C@H](CO)N1C[C@H](C)[C@H](CN(C)S(=O)(=O)c2ccccc2)OCCCC[C@H](C)Oc2ccc(NC(=O)NC3CCCCC3)cc2C1=O | -0.5 | -0.2 | 0.0 | -0.6 | x | -0.1
Cc1c(Cl)cccc1NC(=S)N(Cc1cccs1)C1CCCC1 | 1.7 | 0.3 | -21.8* | x | 5.4 | x
COc1cccc(C(=O)CN2CCN(S(=O)(=O)c3cccc([N+](=O)[O-])c3)CC2)c1 | x | 43.0* | 5.6 | x | 2.1 | x
NNC(=O)c1sc(-c2ccc(Cl)cc2)cc1N | -8.5 | 43.5* | -7.6 | 6.0 | 13.9 | 3.0
Cc1[nH]c(=O)nc(NN=Cc2ccc(Cl)cc2)c1C(=O)Nc1ccc(Cl)cc1 | x | 43.4* | 3.7 | x | -8.2 | x
C[C@@H]1CCCCO[C@H](CN(C)S(=O)(=O)c2ccccc2)[C@@H](C)CN([C@@H](C)CO)C(=O)c2cc(NC(=O)c3ccccc3)ccc2O1 | 2.1 | -0.2 | 1.6 | 4.5 | x | 56.6
COc1ccc(CNC(=O)c2cc(C(C)=O)c[nH]2)cc1 | 2.9 | 0.1 | 0.8 | 8.0 | 3.1 | 1.4
CCOc1cc(CNc2ncn[nH]2)ccc1OCC(=O)NC(C)(C)C | 11.0 | 43.2* | -4.7 | x | -8.8 | x
C(=N\Nc1nc2ccccc2[nH]1)/c1ccccn1 | x | 42.6 | 12.1 | x | -0.5 | x
COc1ccc(NC(=O)Nc2ccc3c(c2)C(=O)N([C@@H](C)CO)C[C@H](C)[C@H](CN(C)S(=O)(=O)c2cn(C)cn2)OCCCC[C@@H](C)O3)cc1 | 10.2 | 0.0 | 2.1 | -2.3 | x | -1.6
CC(C)CC#Cc1ccc2c(c1)O[C@H](CN(C)Cc1ccccc1)[C@@H](C)CN([C@H](C)CO)S2(=O)=O | 52.0* | x | 2.7 | x | x | x
O=C(CC1CC1)N1CC(=O)N2[C@H](CO)[C@@H](c3ccc(/C=C/c4ccccc4)cc3)[C@H]2C1 | -9.8 | x | -0.1 | x | x | x
Fc1ccccc1CNC(=S)NCc1ccc(Cl)cc1 | x | -0.1 | -28.5 | 0.1 | x | 194.2*
COc1ccc(/C=c2\s/c(=C/C(=O)c3ccc(C)cc3)[nH]c2=O)c(OC)c1 | 12.4 | -0.3 | 38.4 | -2.8 | 96.6* | 5.4
COc1ccc(S(=O)(=O)N(C)C[C@H]2Oc3ccc(NC(=O)Cn4cnnn4)cc3CC(=O)N([C@@H](C)CO)C[C@@H]2C)cc1 | -15.8 | 0.0 | 1.9 | -2.6 | x | -6.2
Cc1cccc(NC(=O)COn2nnc3ccc(S(C)(=O)=O)cc32)c1 | -0.6 | 43.0* | -15.1 | 1.5 | 18.3 | 8.1
S=C(NC1CCCC1)NC1CC1 | 1.4 | -0.1 | -0.2 | -2.3 | -9.1 | 0.4
C[C@H](NC(=O)[C@@H]1[C@@H](CO)[C@@H]2Cn3c(cccc3=O)[C@@H]2N1Cc1ccncc1)c1ccccc1 | x | -0.1 | 1.9 | -1.9 | x | 2.2
CCOC(=O)Cc1cc(=O)n2[nH]c(-c3ccccc3)c(-c3ccccc3)c2n1 | 8.0 | 43.3* | 4.9 | -2.7 | -8.9 | -4.5
CCc1ccc(NS(=O)(=O)c2ccc3[nH]c(=O)[nH]c3c2)cc1 | -0.5 | 0.0 | 1.6 | 3.4 | -7.6 | -0.3
CCCN1C[C@H](C)[C@H](OC)CN(C)C(=O)c2ccc(NC(=O)c3cccc(OC)c3)cc2OC[C@H]1C | -4.9 | -0.4 | 0.9 | -0.4 | x | -3.2
CCCn1c(SCC(=O)NNC(=O)c2ccc(OC)cc2)nnc1C(C)C | 8.7 | -0.2 | 0.6 | -9.4 | 16.2 | -3.6
O=C(C1CCCC1)N1CC[C@@H]2[C@H]1c1cc(C3=CCCCC3)ccc1N[C@@H]2CO | -12.9 | x | -1.7 | x | x | x
SMILES | PGC1a acetyl inh | FGF22 binding | Ecoli rRNA inh | PglD inh | Vif inh | Cneo AK release
CC(=O)c1ccc(-n2nnnc2SCC(=O)Nc2sc(C)c(C)c2C#N)cc1 | x | 43.9* | 0.4 | x | 5.0 | x
O=C(Nc1ccccc1C(=O)O)c1cccc(S(=O)(=O)Nc2ccc(Br)cc2)c1 | x | 0.2 | -23.9 | 10.5 | -3.1 | -2.7
CCc1nc2ccccc2c(C(=O)NCc2ccccc2)c1C | x | 43.1* | -1.5 | x | -4.8 | x
COc1cc(/C(C)=N/NC(=O)c2ccc(CSc3nncn3C)cc2)cc(OC)c1OC | -4.7 | 43.3* | x | x | 1.0 | x
COc1cccc(/C=c2\s/c(=C/C(=O)c3ccc(C)cc3)[nH]c2=O)c1OC | x | x | x | 8.4 | 11.0 | 0.4
CCC(=O)N1CC2(CCN(Cc3ccncc3)CC2)c2c(n(C)c3cc(OC)ccc23)[C@H]1CO | -10.0 | 0.0 | 1.0 | x | x | x
CC=Cc1ccc2n(c1=O)C[C@H]1[C@H](CO)[C@@H](C(=O)N3CCc4ccccc4C3)N(C(=O)C3CC3)[C@@H]21 (mixture of isomers) | x | -0.1 | 1.6 | 2.9 | x | 90.1*
O=C(Cn1nc(-c2ccccc2)ccc1=O)Nc1ccc(-n2cnnn2)cc1 | -7.7 | 0.0 | 4.8 | -5.0 | 6.1 | -7.9
CCOCC(=O)Nc1ccccc1C(=O)N1CCOCC1 | x | 44.1* | 15.1 | -1.2 | 8.7 | -1.6
COc1cccc(-n2nc(C(N)=O)c(O)cc2=O)c1 | 3.8 | 43.4* | 8.4 | x | 5.0 | x
CNC[C@H]1Oc2ccc(NC(=O)Cc3cn(C)c4ccccc34)cc2C(=O)N([C@H](C)CO)C[C@@H]1C | 4.1 | 0.4 | -1.7 | 0.9 | x | 3.1
Cc1c(NC(=O)c2cc3ccccc3o2)c(=O)n(-c2ccccc2)n1C | -2.5 | x | x | x | 0.7 | 1.9
CC(C)CC(=O)Nc1sc2c(c1C#N)CC(C)(C)NC2(C)C | -17.8 | x | x | -13.0 | 55.6* | -0.3
